Experimental data pooled from the literature.
Each line is one published result; the experiments were not run side by side.
FLT3 R834Q: Receptor-type tyrosine-protein kinase FLT3 (FLT3, Homo sapiens, UniProt P36888, R834Q)
FLT3: Receptor-type tyrosine-protein kinase FLT3 (FLT3, Homo sapiens, UniProt P36888)
FLT3 D835Y: Receptor-type tyrosine-protein kinase FLT3 (FLT3, Homo sapiens, UniProt P36888, D835Y)
FLT3 K663Q: Receptor-type tyrosine-protein kinase FLT3 (FLT3, Homo sapiens, UniProt P36888, K663Q)
FLT3 autoinhibited: Receptor-type tyrosine-protein kinase FLT3, autoinhibited (FLT3, Homo sapiens, UniProt P36888)

`CO[C@@H](C)c1c(Nc2ccc([C@@H](N(C)C(=O)C3CCS(=O)(=O)CC3)C(F)(F)F)cc2)cnc2cc(Cl)nn12` gave a remaining binding of 87% (Receptor-type tyrosine-protein kinase FLT3 (FLT3, Homo sapiens, UniProt P36888, F691L/ITD); cell-free assay; competition with immobilised ligand; 1 µM).
With `C=CC(=O)N1CCC(C(=O)NCC(=O)N2CCN(c3nc(-c4cnc(N)nc4C(F)F)nc(N4CCOCC4)n3)CC2)CC1` the remaining binding was 84% (FLT3 R834Q; binding; competition with immobilised ligand; 1 µM).
`CN(C)c1nccc(-c2cnc3ncccn23)n1` has a remaining binding of 100% (FLT3; binding; 1 µM).
`O=C(NCCCN1CCOCC1)c1ccc(Nc2nccc(-c3cc4ccccc4s3)n2)cc1` gave a remaining binding of 18% (FLT3 D835Y; binding; competition with immobilised ligand; 1 µM).
`COc1ncc2cc3ccccc3nc2c1C#N` gave a remaining binding of 91% (FLT3; cell-free assay; competition with immobilised ligand; 5 µM).
For `CNCc1ccccc1-c1csc([C@H](C)Nc2nc(C)nc3cc(OC)c(OC)cc23)c1`, the remaining binding was 99% (Receptor-type tyrosine-protein kinase FLT3 (FLT3, Homo sapiens, UniProt P36888, ITD); cell-free assay; competition with immobilised ligand; 1 µM).
`O=C(NCC1CCOCC1)c1n[nH]cc1NC(=O)c1c(F)cccc1F` gave a remaining binding of 91% (FLT3 K663Q; binding; competition with immobilised ligand; 1 µM).
`c1cncc(-c2cccc(Nc3nccc(NC4CCCCC4)n3)c2)c1` has a remaining binding of 0% (Receptor-type tyrosine-protein kinase FLT3 (FLT3, Homo sapiens, UniProt P36888, D835V); binding; competition with immobilised ligand; 10 µM).
The remaining binding of `CN(c1ccnc(CNc2nc(Nc3ccc4c(c3)CC(=O)N4)ncc2C(F)(F)F)n1)S(C)(=O)=O` is reported as 15% (Receptor-type tyrosine-protein kinase FLT3 (FLT3, Homo sapiens, UniProt P36888, D835H); cell-free assay; competition with immobilised ligand; 1 µM).
For `O=C(NCCCN1CCOCC1)c1ccc(Nc2ncc(Cl)c(-c3ccc(Cl)s3)n2)cc1`, the remaining binding was 0.6% (Receptor-type tyrosine-protein kinase FLT3 (FLT3, Homo sapiens, UniProt P36888, N841I); binding; competition with immobilised ligand; 1 µM).
With `C[C@H]1CCN(c2nccc(-c3cnn4ncccc34)n2)C1` the remaining binding was 71% (FLT3 R834Q; binding; 1 µM).
`COc1cnc(Nc2cccc(S(N)(=O)=O)c2)nc1N1CCN(c2ccccc2)CC1` has a remaining binding of 61% (FLT3 D835Y; binding; competition with immobilised ligand; 1 µM).
With `c1cnn2ncc(-c3ccnc(N4CCC45COC5)n3)c2c1` the remaining binding was 85% (FLT3; binding; 1 µM).
`O=C(NCCCC1CCCCC1)c1ccc(CNC(=O)c2cnn(-c3ccccc3)c2C(F)(F)F)cc1` gave a remaining binding of 100% (FLT3 autoinhibited; cell-free assay; competition with immobilised ligand; 0.1 µM).
`O=C(c1ccc(Nc2nccc(-c3cc4ccccc4s3)n2)cc1)N1CCC(N2CCCC2)CC1` has a remaining binding of 64% (FLT3 autoinhibited; binding; competition with immobilised ligand; 1 µM).
With `Cc1c(NC(=O)c2cc(C(N)=O)nc3cc(F)ccc23)c(C(F)(F)F)nn1Cc1ccc(C#N)cc1` the remaining binding was 99% (FLT3; cell-free assay; competition with immobilised ligand; 1 µM).
With `N[C@@H]1CCN(c2nccc(-c3cnn4ncccc34)n2)C1` the remaining binding was 100% (FLT3 R834Q; binding; 1 µM).
The remaining binding of `C[C@@H]1CN(c2cc(-c3n[nH]c4ccc(OC5(C)CC5)cc34)ncn2)C[C@H](C)O1` is reported as 100% (FLT3 K663Q; cell-free assay; competition with immobilised ligand; 0.1 µM).
`CN(C)c1ncc(F)c(-c2cnn3ncccc23)n1` has a remaining binding of 100% (FLT3 K663Q; binding; 1 µM).
`CCS(=O)(=O)c1cc2cc(C[C@@](O)(CC(C)(C)c3ccc(F)cc3C(N)=O)C(F)(F)F)[nH]c2cn1` gave a remaining binding of 97% (FLT3; cell-free assay; competition with immobilised ligand; 1 µM).
The remaining binding of `O=C(c1ccc(Nc2ncc(Cl)c(-c3ccc(Cl)s3)n2)cc1)N1CCC(N2CCCC2)CC1` is reported as 1.1% (FLT3 D835Y; binding; competition with immobilised ligand; 1 µM).
